Measured values from ChEMBL document CHEMBL4219061, “Structure-activity relationships of cryptopleurine analogs with E-ring modifications as anti-hepatitis C virus agents” (Bioorg Med Chem, 2018).
pEC50, pIC50: −log10 of the molar value. The source made the active and inactive calls. The calls are words filed in the database; no cut-off is given here.

How the values were obtained:
Hepatitis C virus = test: Antiviral activity against HCV genotype 1b con1 infected in human Huh-luc/neo-ET cells assessed as inhibition of viral replication after 72 hrs; assay type: functional, organism-based, Hepacivirus hominis; details: isolate Con1, Huh-luc/neo-ET
Outline: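 Firefly-luciferase reporter in the Con1 genotype 1b subgenomic replicon used to follow HCV replication in Huh-luc/neo-ET cells, tested without G418 (routinely kept in DMEM, 10% FBS, 1 mM nonessential amino acids, 250 µg/ml G418, 37 °C, 5% CO2). Luciferase read on a plate reader. EC50 = concentration giving 50% inhibition of replication versus DMSO vehicle. Mean ± SD of three independent experiments.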

[1] = Cytotoxicity against human Huh-luc/neo-ET cells assessed as cell growth inhibition; assay type: cell-based
Outline: (§1)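 Cell growth measured against DMSO vehicle in HepG2.2.15 cells (MEME, 10% FCS, 50 µg/ml kanamycin) or in Huh-luc/neo-ET cells. IC50 = concentration giving 50% inhibition of cell growth. Mean ± SD of three independent experiments.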

[2] = Therapeutic index, ratio of IC50 for human Huh-luc/neo-ET cells to EC50 for HCV genotype 1b con1; assay type: toxicity; details: Huh-luc/neo-ET cells (HCV genotype 1b con1), read-out: Ratio IC50/EC50
Hepatitis B virus = test: Antiviral activity against HBV infected in human HepG2(2.2.15) cells assessed as inhibition of viral DNA level after 6 days by Southern blot analysis; assay type: functional; details: HepG2 2.2.15, 144 h
Outline: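 HepG2.2.15 cells (HBV genome integrated; MEME, 10% FCS, kanamycin) seeded ~5 × 10^5 per well and grown 6 days, then given compound for 6 days with fresh medium every other day. Total DNA (20 μg) run on 1% agarose, blotted, hybridized overnight at 65 °C with 32P-labeled full-length HBV probe; read by film or PhosphorImager.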

HepG2 2.2.15 [3] = test: Cytotoxicity against human HepG2(2.2.15) cells assessed as cell growth inhibition; assay type: cell-based; outline: as §1
[4] = target: Heat shock cognate 71 kDa protein (Homo sapiens) (UniProt P11142); test: Displacement of biotinylated-rac-cryptopleurine from recombinant HSC70 (unknown origin) […] by Western blot analysis
Chain of Heat shock cognate 71 kDa protein (Homo sapiens) (P11142 2-646 limits assumed): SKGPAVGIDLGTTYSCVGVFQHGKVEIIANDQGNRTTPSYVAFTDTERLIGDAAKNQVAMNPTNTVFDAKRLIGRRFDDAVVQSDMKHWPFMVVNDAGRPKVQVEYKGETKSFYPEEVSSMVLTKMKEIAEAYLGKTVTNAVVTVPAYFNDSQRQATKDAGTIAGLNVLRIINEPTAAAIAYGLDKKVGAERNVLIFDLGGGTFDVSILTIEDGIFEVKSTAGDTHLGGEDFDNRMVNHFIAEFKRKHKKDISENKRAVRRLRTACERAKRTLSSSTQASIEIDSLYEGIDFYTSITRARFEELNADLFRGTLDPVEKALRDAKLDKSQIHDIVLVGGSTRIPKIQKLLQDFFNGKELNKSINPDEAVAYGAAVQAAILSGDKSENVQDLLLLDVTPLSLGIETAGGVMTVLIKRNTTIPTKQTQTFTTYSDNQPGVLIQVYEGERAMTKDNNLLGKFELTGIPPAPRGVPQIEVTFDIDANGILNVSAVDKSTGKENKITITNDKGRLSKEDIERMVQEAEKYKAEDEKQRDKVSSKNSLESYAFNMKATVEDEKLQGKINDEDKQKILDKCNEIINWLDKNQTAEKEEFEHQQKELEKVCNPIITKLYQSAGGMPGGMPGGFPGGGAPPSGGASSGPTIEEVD
Outline: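 Biotinylated rac-cryptopleurine loaded overnight at room temperature onto streptavidin resin in 50% DMSO/50% protein-binding buffer (20 mM Hepes pH 7.9, 100 mM NaCl, 0.5% NP-40, 6 mM MgCl2). Resin washed, then incubated 2 h at room temperature with recombinant His-Hsc70 (E. coli BL21(DE3)pLysS, Ni-NTA purified) in 2.5% BSA. Bound Hsc70 eluted with buffer alone or with compound.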

[5] = target: Heat shock cognate 71 kDa protein (Homo sapiens) (UniProt P11142); test: Allosteric regulation of recombinant HSC70 (unknown origin) ATPase activity assessed as increase in ADP production at 10 uM after 10 mins in presence of HCV wild type poly U/UC RNA by HPLC analysis
Outline: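 Recombinant Hsc70 (0.25 μM) incubated with compound at 10 μM plus ATP and 0.5 μM HCV wild-type poly U/UC RNA in MOPS buffer pH 7.4 (Mg(OAc)2, KOAc, DTT, BSA), 37 °C, 10 min. Stopped with TCA (15% final), extracted with trichlorotrifluoroethane:trioctylamine, ADP quantified by HPLC against standard curve on same column. Mean ± SD, three experiments.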

[6] = target: Heat shock cognate 71 kDa protein (Homo sapiens) (UniProt P11142); test: Induction of HSC70 chaperone activity in human Huh-luc/neo-ET cells assessed as reduction in HCV RNA NS5A protein expression at 6 nM after 24 hrs; assay type: cell-based
Outline: (§2)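 Huh-luc/neo-ET replicon cells (HCV 1b Con1, DMEM, 10% FBS) transiently transfected with FLAG-CHIP plasmid or empty vector, then treated 24 h with compound. HCV RNA, NS3 and NS5A protein levels measured. Representative of more than two independent experiments; two-tailed Student's t-test, p < .05.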

[7] = target: Heat shock cognate 71 kDa protein (Homo sapiens) (UniProt P11142); test: Induction of HSC70 (unknown origin) chaperone activity assessed as reactivation of guanidine-denatured luciferase at 10 uM in presence of human recombinant CHIP by luciferase reporter gene assay
[8] = target: Heat shock cognate 71 kDa protein (Homo sapiens) (UniProt P11142); test: Induction of HSC70 chaperone activity in human Huh-luc/neo-ET cells assessed as reduction in HCV RNA NS3 protein expression at 6 nM after 24 hrs; assay type: cell-based; outline: as §2
[9] = target: Heat shock cognate 71 kDa protein (Homo sapiens) (UniProt P11142); test: Induction of HSC70 chaperone activity in human Huh-luc/neo-ET cells co-transfected with FLAG-tagged CHIP assessed as reduction in HCV RNA NS3 protein expression at 6 nM after 24 hrs; assay type: cell-based; outline: as §2
[10] = target: Heat shock cognate 71 kDa protein (Homo sapiens) (UniProt P11142); test: Induction of HSC70 chaperone activity in human Huh-luc/neo-ET cells co-transfected with FLAG-tagged CHIP assessed as reduction in HCV RNA NS5A protein expression at 6 nM after 24 hrs; assay type: cell-based; outline: as §2
[11] = Effect on […] CHIP expression in human Huh-luc/neo-ET cells at 6 nM after 24 hrs; assay type: ADME, cell-based; details: 0.006 µM
Huh-luc/neo-ET = test: Effect on HSC70 expression in human Huh-luc/neo-ET cells at 6 nM measured up to 72 hrs by Western blot analysis
[12] = target: Heat shock cognate 71 kDa protein (Homo sapiens) (UniProt P11142); test: Induction of HSC70 chaperone activity in human Huh-luc/neo-ET cells assessed as reduction in HCV RNA NS3 protein expression at 3 nM after 24 hrs; assay type: cell-based
Outline: (§3)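 Huh-luc/neo-ET replicon cells transiently transfected with FLAG-tagged CHIP plasmid or empty vector and treated with compound for 24 h. HCV RNA and NS3 and NS5A protein levels measured. Representative of more than two independent experiments; two-tailed Student's t-test, p < .05.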

[13] = target: Heat shock cognate 71 kDa protein (Homo sapiens) (UniProt P11142); test: Induction of HSC70 chaperone activity in human Huh-luc/neo-ET cells co-transfected with FLAG-tagged CHIP assessed as reduction in HCV RNA NS3 protein expression at 3 nM after 24 hrs; assay type: cell-based; outline: as §3
[14] = target: Heat shock cognate 71 kDa protein (Homo sapiens) (UniProt P11142); test: Induction of HSC70 chaperone activity in human Huh-luc/neo-ET cells assessed as reduction in HCV RNA NS5A protein expression at 3 nM after 24 hrs; assay type: cell-based; outline: as §3
[15] = target: Heat shock cognate 71 kDa protein (Homo sapiens) (UniProt P11142); test: Induction of HSC70 chaperone activity in human Huh-luc/neo-ET cells co-transfected with FLAG-tagged CHIP assessed as reduction in HCV RNA NS5A protein expression at 3 nM after 24 hrs; assay type: cell-based; outline: as §3
[16] = Effect on […] CHIP expression in human Huh-luc/neo-ET cells at 3 nM after 24 hrs; assay type: ADME, cell-based; details: 0.003 µM
HepG2 2.2.15 [17] = test: Effect on HSC70 expression in human HepG2(2.2.15) cells at 3 nM measured up to 72 hrs by Western blot analysis; assay type: functional, cell-based

## COc1ccc2c3c(c4cc(OC)c(OC)cc4c2c1)C[C@H]1CCN(N(C)C)CN1C3 (racemic)
Hepatitis C virus
  pEC50: 5.43
[1]
  pIC50: 5.40
[2]
  selectivity ratio: 1.07
Hepatitis B virus
  EC10: > 900 nM
HepG2 2.2.15 [3]
  pIC50: 5.62

## COc1ccc2c3c(c4cc(OC)c(OC)cc4c2c1)C[C@H]1C[C@@H](O)CCN1C3 (racemic)
Hepatitis C virus
  pEC50: 8.31
[1]
  pIC50: 7.38
[2]
  selectivity ratio: 8.59
Hepatitis B virus
  EC10: > 26 nM
HepG2 2.2.15 [3]
  pIC50: 6.87
[4]
  displacement activity (active/not active): inactive

## COc1ccc2c3c(c4cc(OC)c(OC)cc4c2c1)C[C@H]1CC[C@@H](O)CN1C3 (racemic)
Hepatitis C virus
  pEC50: 8.52
[1]
  pIC50: 7.67
[2]
  selectivity ratio: 7.1
Hepatitis B virus
  EC10: > 25 nM
HepG2 2.2.15 [3]
  pIC50: 6.59
[5]
  Activity: Active
[4]
  displacement activity (active/not active): inactive

## COc1ccc2c3c(c4cc(OC)c(OC)cc4c2c1)C[C@H]1CN(C2CC2)CN1C3 (racemic)
Hepatitis C virus
  pEC50: 6.12
[1]
  pIC50: 6.00
[2]
  selectivity ratio: 1.33
Hepatitis B virus
  EC10: > 300 nM
HepG2 2.2.15 [3]
  pIC50: 6.09

## COc1ccc2c3c(c4cc(OC)c(OC)cc4c2c1)C[C@H]1CCCCCN1C3 (racemic)
Hepatitis C virus
  pEC50: 7.28
[1]
  pIC50: 6.52
[2]
  selectivity ratio: 5.75
Hepatitis B virus
  EC10: > 1000 nM
HepG2 2.2.15 [3]
  pIC50: 5.57

## COc1ccc2c3c(c4cc(OC)c(OC)cc4c2c1)C[C@H]1C[C@H](O)CCN1C3
Hepatitis C virus
  pEC50: 8.85
[1]
  pIC50: 8.30
[2]
  selectivity ratio: 3.57
Hepatitis B virus
  EC10: > 5.5 nM
HepG2 2.2.15 [3]
  pIC50: 7.31
[5]
  Activity: Active
[6]
  Activity: Active
[4]
  displacement activity (active/not active): Active
[7]
  Activity: Active
[8]
  Activity: Active
[9]
  Activity: Active
[10]
  Activity: Active
[11]
  Activity: Non-Toxic
Huh-luc/neo-ET
  Activity: inactive

## COc1ccc2c3c(c4cc(OC)c(OC)cc4c2c1)C[C@H]1CCCCN1C3 [CRYPTOPLEURINE]
Hepatitis B virus
  EC10: > 30 nM
[5]
  Activity: Active
[7]
  Activity: Active
[12]
  Activity: Active
[13]
  Activity: Active
[14]
  Activity: Active
[15]
  Activity: Active
[16]
  Activity: Non-Toxic
HepG2 2.2.15 [17]
  Activity: inactive

## COc1cc2c3c(c4cc(OC)c(OC)cc4c2cc1OC)[C@H](O)[C@@H]1CCCN1C3
Hepatitis C virus
  pEC50: 7.50
[1]
  pIC50: 7.04
[2]
  selectivity ratio: 2.89
Hepatitis B virus
  EC10: > 300 nM
HepG2 2.2.15 [3]
  pIC50: 7.00

## COc1ccc2c3c(c4cc(OC)c(OC)cc4c2c1)C[C@H]1CCOCN1C3 (racemic)
Hepatitis C virus
  pEC50: 6.19
[1]
  pIC50: 6.00
[2]
  selectivity ratio: 1.54
Hepatitis B virus
  EC10: > 500 nM
HepG2 2.2.15 [3]
  pIC50: 5.96

## COc1ccc2c3c(c4cc(OC)c(OC)cc4c2c1)C[C@H]1CNCCN1C3 (racemic)
Hepatitis C virus
  pEC50: 6.74
[1]
  pIC50: 6.00
[2]
  selectivity ratio: 5.46
Hepatitis B virus
  EC10: > 500 nM
HepG2 2.2.15 [3]
  pIC50: 5.85

## COc1ccc2c3c(c4cc(OC)c(OC)cc4c2c1)C[C@H]1CCOCCN1C3 (racemic)
Hepatitis C virus
  pEC50: 7.78
[1]
  pIC50: 6.92
[2]
  selectivity ratio: 7.19
Hepatitis B virus
  EC10: > 300 nM
HepG2 2.2.15 [3]
  pIC50: 5.40

## COc1ccc2c3c(c4cc(OC)c(OC)cc4c2c1)C[C@H]1CC[C@H](O)CN1C3 (racemic)
Hepatitis C virus
  pEC50: 6.61
[1]
  pIC50: 5.43
[2]
  selectivity ratio: 15.2
Hepatitis B virus
  EC10: > 3000 nM
HepG2 2.2.15 [3]
  pIC50: 5.80
[5]
  Activity: Active
[4]
  displacement activity (active/not active): inactive
